Assay results from ChEMBL document CHEMBL1149055, “Spiroquinazoline, a novel substance P inhibitor with a new carbon skeleton, isolated from Aspergillus flavipes” (J Nat Prod, 1994).
The source made the active and inactive calls. The calls are words filed in the database; no cut-off is given here.

Molecular target: T1, Substance-P receptor (Homo sapiens, UniProt P25103)
Test: Displacement of [3H]substance P from NK1 receptor in human astrocytoma cells
Type: cell-based
How it was run: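 Whole human astrocytoma cells; inhibition of [³H]-SP binding reported as a Ki in μM.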

T1 sequence (P25103 whole entry): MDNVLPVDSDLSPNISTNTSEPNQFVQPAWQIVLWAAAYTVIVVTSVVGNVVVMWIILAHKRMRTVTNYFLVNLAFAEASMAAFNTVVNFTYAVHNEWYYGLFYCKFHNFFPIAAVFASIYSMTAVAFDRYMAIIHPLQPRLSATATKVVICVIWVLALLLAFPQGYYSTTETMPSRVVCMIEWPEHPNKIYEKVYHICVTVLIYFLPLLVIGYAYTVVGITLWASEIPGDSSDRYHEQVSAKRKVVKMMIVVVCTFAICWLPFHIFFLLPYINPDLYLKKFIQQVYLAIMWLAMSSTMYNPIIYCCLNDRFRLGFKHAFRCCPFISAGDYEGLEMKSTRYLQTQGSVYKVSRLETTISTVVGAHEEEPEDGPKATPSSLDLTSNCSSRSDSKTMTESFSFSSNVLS

Row | SMILES | Ki
1 | C[C@@]12NC(=O)[C@@H](C[C@@]13c1ccccc1N1C(=O)CN[C@@H]13)n1c2nc2ccccc2c1=O [SPIROQUINAZOLINE] | 95 µM
2 | C=CC(C)(C)[C@@]12C[C@H]3C(=O)Nc4ccccc4C(=O)N3[C@@H]1N(C(C)=O)c1ccccc12 [ACYL ASZONALENIN] | 170 µM

Molecular target: T1, Substance-P receptor
Test: Displacement of [3H]substance P from NK1 receptor in human astrocytoma cells at 200 uM
Type: cell-based

Row | Activity | SMILES
3 | inactive | O=C1N[C@@H](Cc2ccccc2)C(=O)N2CCC[C@H]12
4 | inactive | CC(C)C[C@@H]1NC(=O)[C@@H]2CCCN2C1=O
5 | inactive | O=C1N[C@@H](Cc2ccc(O)cc2)C(=O)N2CCC[C@@H]12
6 | inactive | O=C1N[C@@H](Cc2ccc(O)cc2)C(=O)N2CCC[C@H]12
7 | inactive | O=C1N[C@@H](Cc2ccccc2)C(=O)N2CCC[C@@H]12

More lines, now with the values behind:

Row | SMILES | Activity
8 | O=C1N[C@@H](Cc2c[nH]c3ccccc23)C(=O)Nc2ccccc21 | inactive
9 | O=C(N[C@H](CO)Cc1ccccc1)c1ccccc1 | inactive
10 | C[C@H]1N[C@H]2N(C1=O)c1ccccc1[C@@]21C[C@@H]2C(=O)N[C@](C)(O1)c1nc3ccccc3c(=O)n12 | inactive
11 | CC(C)[C@@H]1NC(=O)[C@H]2CCCN2C1=O | inactive
12 | CC(C)[C@@H]1NC(=O)[C@@H]2CCCN2C1=O | inactive
